Bioassay records: PubChem BioAssay, Sanford-Burnham Center for Chemical Genomics
bIAP inh = blocks bovine intestinal alkaline phosphatase activity; 190,000 tested, under 10 active; purified bovine IAP, CDP-star luminescence, 30 min; AID 1019; inhibition, % at 20 µM;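 active = over 50% inhibition of intestinal alkaline phosphatase at 20 µM in the single-dose screen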
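System: Purified bovine intestinal alkaline phosphatase (IAP) enzyme | Input: IAP diluted 1/65,000,000 in the well | Also added: CDP-star chemiluminescent phosphatase substrate, 30 µM final | Dosing: 20 µM single dose | Times: Enzyme reaction for 30 min at room temperature | Detection: Luminescence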
hIAP inh = human IAP inhibition; 330,000 compounds, 0.12% hits; purified IAP, CDP-Star luminescence, 30 min; P09923; AID 2544; inhibition, % at 10 µM;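 active = inhibition reaching a set limit with compound at 10 µM in the primary screen, cut at about 35% in these data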;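 note: plate controls were DMSO wells with enzyme for no effect and no-enzyme buffer wells for full effect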
Target sequence (P09923 whole entry, looked up): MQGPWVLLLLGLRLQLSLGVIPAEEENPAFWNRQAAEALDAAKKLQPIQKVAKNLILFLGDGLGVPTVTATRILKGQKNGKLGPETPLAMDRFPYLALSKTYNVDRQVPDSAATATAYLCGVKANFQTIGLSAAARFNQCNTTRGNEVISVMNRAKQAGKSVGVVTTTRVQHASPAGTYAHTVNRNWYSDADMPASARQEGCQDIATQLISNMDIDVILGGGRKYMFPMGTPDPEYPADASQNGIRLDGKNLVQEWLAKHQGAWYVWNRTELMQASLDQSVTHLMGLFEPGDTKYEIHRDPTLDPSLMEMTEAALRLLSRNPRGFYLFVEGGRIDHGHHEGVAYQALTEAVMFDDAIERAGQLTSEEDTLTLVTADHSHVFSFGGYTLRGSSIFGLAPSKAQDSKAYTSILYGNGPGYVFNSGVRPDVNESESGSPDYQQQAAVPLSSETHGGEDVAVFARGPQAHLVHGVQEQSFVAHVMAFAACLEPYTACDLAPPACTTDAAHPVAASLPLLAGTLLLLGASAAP
mIAP act = mouse IAP activation. muIAP, CDP-Star luminescence, 30 min; hits give high values; 1 = vehicle-only enzyme signal, 0 = enzyme-free wells. activation factor at 10 µM. 330,000 compounds, 0.24% hits;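 active = activation factor of at least 2 at 20 µM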
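Assay system: mouse IAP enzyme; Reagent: CDP-Star chemiluminescent phosphatase substrate; Compound: DMSO-dissolved test compounds; Incubation: 30 min, room temperature; Technique: luminescence from enzymatic CDP-Star hydrolysis; Controls: DMSO-only wells and no-enzyme negative control.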
mIAP inh = mouse IAP inhibition; 330,000 compounds, 0.2% hits; inhibition, % at 10 µM; purified mouse IAP, CDP-Star luminescence, 30 min;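 active = inhibition of at least 40% at 10 µM in the primary screen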;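 note: plate controls were DMSO with enzyme for no effect and no enzyme wells for full effect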
hIAP activ = increases human intestinal alkaline phosphatase activity; AID 2524; purified human IAP, CDP-Star luminescence, 30 min; hits give high values; 1 = vehicle-only enzyme, 0 = enzyme-free background; 330,000 compounds, 0.16% hits; P09923; activation factor at 10 µM;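 active = activation factor of the enzyme at least 2-fold when tested at 20 µM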
bIAP activator = increases bovine intestinal alkaline phosphatase activity. purified bovine IAP, CDP-star luminescence, 30 min; hits give high values; fold of DMSO-control signal, blank-subtracted. activation factor at 20 µM. 200,000 compounds, 0.17% hits. AID 1016;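 active = activation factor of 2 or more at 20 µM, a signal rise over negative controls twice the positive control's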
mIAP inh confirm = mouse IAP inhibition confirmation; shares compounds with mIAP inh; purified mouse IAP, CDP-Star luminescence, 30 min; inhibition, % at 10 µM; 11,000 compounds, 4.7% hits;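 active = inhibition of at least 40% at 10 µM in either of the two replicates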;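 note: plate controls were DMSO wells with enzyme for no effect and buffer wells lacking enzyme for full effect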
An asterisk follows results filed as active; i = inactive; · = no result given. An excerpt weighted towards active compounds, which were near 0.72% of everything screened.

SMILES	bIAP inh	hIAP inh	mIAP act	mIAP inh	hIAP activ	bIAP activator	mIAP inh confirm
CSC1=NSC2=NC(=O)/C(=C/c3coc4ccc(O)cc4c3=O)C(=N)N12	37.0	-4.5	0.441	55.9*	1.04	0.6	54.8*
Cc1cccc(C2=NN(c3ccccc3)[C@H](CO)[C@H]2c2ccccc2)c1	·	·	2.2*	-120.4	·	·	-107.2
c1coc(CSSCc2ccco2)c1	·	-1.9	0.292	70.8*	1.02	·	75.2*
COc1c(-c2ccc(O)cc2)oc2cc(O)cc(O)c2c1=O	·	28.5	0.871	12.9	0.715	·	·
Cc1nnc(SCC(=O)NC(C)(C)C)n1NCc1cccc(Br)c1	·	-8.7	1.02	-1.6	1.09	·	·
CC1Cc2ccccc2N1C(=O)CSc1nncs1 (stereo not given)	·	10.5	1.04	-4.4	0.895	·	·
CC[C@H](C)[C@@H](C(=O)NCCCCCCCCCCC(=O)N1CCN(C(=O)OC(C)(C)C)CC1)n1cc(CCCCN=C(NC(=O)OC(C)(C)C)NC(=O)OC(C)(C)C)nn1	·	6.1	2.25*	-125.4	0.939	·	-128.5
Cc1nc2cc(-c3ccsc3-n3c(C)ccc3C)[nH]n2c(=O)c1Cl	8.4	8.7	0.367	63.3*	0.913	0.9	78.3*
Cc1cc(NC(=O)Nc2ccc(Cl)c(Cl)c2)n(-c2ccccc2)n1	·	-54.7	4.27*	-326.8	1.55	·	-178.6
Cc1ccc2c(c1)N(C(C)C(=O)NCc1ccc3c(c1)OCO3)C(=O)CO2 (stereo not given)	·	-18.6	0.964	3.6	1.19	·	·
C#CCOCCOCCOCCNc1nc(N2CCN(C(=O)CCCCCCCCCCNC(=O)Cn3cc(CCCCCN)nn3)CC2)nc(N2CCN(C(=O)CCCCCCCCCCNC(=O)[C@@H](CCSC)n3cc(CCO)nn3)CC2)n1	·	-13.5	4.21*	-320.7	1.14	·	-256.4
C#CCOCCOCCOCCNc1nc(N2CCN(C(=O)CCCCCCCCCCNC(=O)[C@H]([C@@H](C)CC)n3cc(CCCCN=C(N)N)nn3)CC2)nc(N2CCN(C(=O)CCCCCCCCCCNC(=O)[C@H](CO)n3cc(CCCCCN)nn3)CC2)n1	·	-38.0	6.36*	i	1.38	·	i
COc1cc2c(cc1OC)CC(C(=O)NCc1ccccc1)NC2 (stereo not given)	·	-14.4	1.04	-3.9	1.14	·	·
c1ccc(Cn2c(CNc3nc4ccccc4n3CCN3CCCCC3)nc3ccccc32)cc1	10.7	-92.8	1.59	-59.2	1.93	0.9	·
NC1=NC(=O)/C(=C\c2ccco2)S1	·	13.2	0.251	74.9*	0.868	·	82.2*
c1ccc(-c2nnc(CN3CCCCC3)o2)cc1	·	-4.3	1.17	-16.5	1.04	·	·
OCCNc1ncnc2c1c(-c1ccccc1)c(-c1ccccc1)n2Cc1ccco1	-12.9	17.0	1.01	-0.6	0.83	1.1	·
Cc1ccc(/C=C2\SC(=S)N(/N=C/c3cc([N+](=O)[O-])ccc3O)C2=O)o1	0.5	18.5	0.18	82.0*	0.815	1	86.3*
COc1ccc(C(=O)NCc2nnc(SCC(=O)NC3CCCC3)o2)cc1	·	13.1	0.988	1.2	0.869	·	·
S=c1[nH]nc(-c2ccc(Cl)cc2)n1/N=C/C=C/c1ccco1	·	-15.3	0.444	55.6*	1.15	·	58.5*
O=C(CCCN1C(=O)/C(=C\c2cccs2)SC1=S)Nc1cccc(C(=O)O)c1	-0.5	7.8	0.973	2.7	0.922	1	·
CCC(C(=O)NCCC(C)C)n1ccc2cc(S(=O)(=O)N3CCCCC3)ccc21 (stereo not given)	·	-13.9	2.69*	-169.5	1.14	·	-159.1
Cc1ccc(-c2nnc(CCC(=O)NCC3C4CC5CC(C4)CC3C5)o2)s1 (stereo not given)	-1.7	-10.5	1.15	-14.5	1.1	1	·
O=C(N/N=C/c1ccc([N+](=O)[O-])o1)c1cc2ccccc2o1	·	6.6	0.6	40.0*	0.934	·	58.9*
O=C(CCCN1C(=O)/C(=C\c2ccco2)SC1=S)Nc1ccc(O)cc1C(=O)O	·	21.3	0.319	68.1*	0.787	·	74.9*
SMILES	bIAP inh	hIAP inh	mIAP act	mIAP inh	hIAP activ	bIAP activator	mIAP inh confirm
O=C1CC(=O)N(Cc2ccco2)C(=S)N1	-8.9	21.1	0.297	70.3*	0.789	1.1	74.9*
Cc1ccc2nc(Cc3ccc(N)cc3)[nH]c2c1	-10.7	-12.9	1.16	-15.8	1.13	1.1	·
COc1nc(N)nc2nc[nH]c12	·	-8.3	0.983	1.7	1.08	·	·
C=CCc1cc(Cl)ccc1OC(=O)Nc1cccc(Cl)c1	·	-8.9	3.02*	-201.8	1.09	·	-105.4
C#C[C@]1(O)CCC2C3CCC4=Cc5oncc5CC4(C)C3CCC21C (stereo not given in full)	·	3.2	1.03	-2.9	0.968	·	·
CN(CC(=O)Nc1cccc(Cl)c1)S(=O)(=O)c1ccc2[nH]c(=O)oc2c1	·	13.1	0.417	58.3*	0.869	·	74.1*
Cc1ccc(CNC(=O)c2cc(Cl)cc(Cl)c2)n1C	·	-11.9	0.964	3.6	1.12	·	·
